Experimental findings from ChEMBL document CHEMBL1240314, “Small-molecule inhibitor of p53 binding to mitochondria protects mice from gamma radiation” (2006) are described below.

The structures appear in SMILES notation. Activity calls are given as the source filed them. The rule behind the calls is not given here.

The nature of experiment [1]: Antiapoptotic activity against fas-induced apoptosis in mouse fibroblast assessed as cell survival at 0.1 uM to 10 uM by methylene blue assay in presence of 1 ug/ml cycloheximidine after 24 hrs. In kind it is functional, cell-based.
Experiment [2] has as its target Cellular tumor antigen p53 (Homo sapiens) (UniProt P04637). The experiment in a line: Inhibition of p53-mediated apoptosis in human Saos-2 cells harboring p53 expressing lentiviral vector assessed as cell survival at 10 uM after 48 hrs by methylene blue assay. In kind it is cell-based. A digest of the protocol: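 Saos-2 cells infected with p53-expressing lentivirus; 10 µM test agent added 5 h after infection. Survival assessed 48 h after infection by methylene blue (0.5%) staining of attached cells and optical density read-out. Means ± s.d., n = 3.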

For another experiment, the system named is Thymocyte. The experiment is described as follows: Induction of p21 mRNA expression in mouse thymocytes.

Chain of Cellular tumor antigen p53 (Homo sapiens) (P04637 whole entry, looked up): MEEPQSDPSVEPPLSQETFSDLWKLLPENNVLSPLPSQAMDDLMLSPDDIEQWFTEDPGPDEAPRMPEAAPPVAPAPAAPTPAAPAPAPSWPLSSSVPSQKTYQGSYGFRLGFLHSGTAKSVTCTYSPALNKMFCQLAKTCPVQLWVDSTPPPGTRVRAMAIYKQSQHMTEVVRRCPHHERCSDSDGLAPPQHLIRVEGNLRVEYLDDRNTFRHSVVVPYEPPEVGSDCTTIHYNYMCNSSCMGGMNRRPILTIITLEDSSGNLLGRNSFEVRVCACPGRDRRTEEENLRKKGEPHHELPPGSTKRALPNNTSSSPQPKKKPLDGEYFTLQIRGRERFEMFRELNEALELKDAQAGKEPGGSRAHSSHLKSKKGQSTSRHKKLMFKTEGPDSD

Regarding `NS(=O)(=O)C#Cc1ccccc1`, the result (in experiment [1]; with Thymocyte) was inactive. In addition, the inhibition result in experiment [2] is “Active”.
